Assay results from different studies.
Target: Protein-tyrosine kinase 6 (PTK6, Homo sapiens, UniProt Q13882)

| Compound | read-out | action | technique | tested at | quantity | value |
| --- | --- | --- | --- | --- | --- | --- |
| CCN(CC)CCNC(=O)c1c(C)[nH]c(/C=C2\C(=O)Nc3ccc(F)cc32)c1C | enzyme activity | inhibitor | – | 10 µM | inhibition | 74% |
| COc1cc(/C=C/C(=O)CC(=O)/C=C/c2ccc(O)c(OC)c2)ccc1O | enzyme activity | inhibitor | – | 1 µM | activity vs control | 85% |
| Cc1ccc(C(=O)Nc2ccc(CN3CCN(C)CC3)c(C(F)(F)F)c2)cc1C#Cc1cnc2cccnn12 | enzyme activity | inhibitor | – | 23.5 nM | remaining activity | 95% |
| Cc1ccc(Nc2nccc(N(C)c3ccc4c(C)n(C)nc4c3)n2)cc1S(N)(=O)=O | enzyme activity | inhibitor | – | 10 µM | inhibition | 88% |
| Cc1cnc(NC2CCOCC2)nc1-n1cnc(C(=O)NC(CN)c2cc(F)cc(Cl)c2)c1 (stereo not drawn) | enzyme activity | inhibitor | radiometric | 1 µM | remaining activity | 127% |
| Cc1ccc(NC(=O)c2ccc(C)c(C(F)(F)F)c2)cc1C#Cc1nn(C2CCC(O)CC2)c2ncnc(N)c12 (stereo not drawn) | cell-free assay | – | – | 10 µM | remaining signal | -1% |
| CN(c1ccnc(CNc2nc(Nc3ccc4c(c3)CC(=O)N4)ncc2C(F)(F)F)n1)S(C)(=O)=O | cell-free assay | – | competition with immobilised ligand | 1 µM | remaining binding | 100% |
| Cc1cc(NC(=O)c2cccc3cc(-c4cccc5[nH]nc(N)c45)ccc23)ccc1F | enzyme activity | inhibitor | – | 0.1 µM | activity vs control | 97% |
| COc1cc(Nc2cnc(C#N)c(O[C@H](C)CN(C)C)n2)ncc1-c1cnn(C)c1 | enzyme activity | inhibitor | radiometric | 1 µM | remaining activity | 98% |
| N#CCCc1ccc2c(c1)-c1[nH]c3ccc([N+](=O)[O-])cc3c1CC(=O)N2 | cell-free assay | – | – | 0.5 µM | remaining signal | 94.6% |
| O=C1CCc2cc(Nc3cc(OC4CCOCC4)c([N+](=O)[O-])cc3Cl)ccc2N1 | cell-free assay | – | competition with immobilised ligand | 1 µM | remaining binding | 100% |
| CC(C)(C)c1nc(-c2cccc(NS(=O)(=O)c3c(F)cccc3F)c2F)c(-c2ccnc(N)n2)s1 | enzyme activity | inhibitor | radiometric | 1 µM | remaining activity | 26% |
| CNC(=O)c1cc(Oc2ccc(NC(=O)Nc3ccc(Cl)c(C(F)(F)F)c3)cc2)ccn1 | enzyme activity | inhibitor | – | 0.3 µM | inhibition | -3% |
| Nc1ncnc2occ(-c3ccc(NC(=O)Nc4cc(C(F)(F)F)ccc4F)cc3)c12 | cell-free assay | inhibitor | – | 20 µM | remaining signal | 20% |
| O=C1NC(=O)c2cc(Nc3ccc(F)cc3)c(Nc3ccc(F)cc3)cc21 | cell-free assay | – | – | 0.5 µM | remaining signal | 95.1% |
| CC(=O)C1=C(C)N(c2cccc(C(F)(F)F)c2)C(=O)N[C@@H]1c1ccc(C#N)nc1 | cell-free assay | – | competition with immobilised ligand | 1 µM | remaining binding | 100% |
| COc1cc2ncnc(Nc3ccc(Oc4ccccc4)cc3C)c2cc1OC | enzyme activity | inhibitor | – | 1 µM | inhibition | 95% |
| CCCOc1ccc([C@@H]2[C@@H](C(=O)O)[C@H](c3ccc4c(c3)OCO4)CN2CC(=O)Nc2c(CC)cccc2CC)cc1 | cell-free assay | – | competition with immobilised ligand | 1 µM | remaining binding | 83% |
| Cc1sc(C(=O)NC2COC2)cc1-n1cc(NC(=O)Nc2c(F)cccc2Cl)cn1 | enzyme activity | inhibitor | – | 10 µM | remaining activity | 78.9% |
| O=C(O)[C@@H]1[C@@H](Cn2nnc3ccccc3c2=O)CC[C@H]1C(=O)c1ccc(OCCC2CCOCC2)cc1 | cell-free assay | – | competition with immobilised ligand | 1 µM | remaining binding | 99% |
| Nc1nc(Nc2ccc(S(N)(=O)=O)cc2)nn1C(=O)c1c(F)cccc1F | cell-free assay | – | – | 0.5 µM | remaining signal | 83.9% |
| CC(=O)N1CCC(c2ccc(C(=O)NC3=NCCN3)cc2C(F)(F)F)CC1 | cell-free assay | – | competition with immobilised ligand | 1 µM | remaining binding | 88% |
| COc1cc2nccc(Oc3ccc(NC(=O)c4c5n(n(-c6ccc(F)cc6)c4=O)CCCC5)cc3)c2cc1OC | enzyme activity | inhibitor | – | 0.1 µM | inhibition | 37% |
| CS(=O)(=O)c1cc(C2(NC(=O)c3cncc4c3cnn4-c3ccc(F)cc3)CC2)ccn1 | cell-free assay | – | competition with immobilised ligand | 1 µM | remaining binding | 80% |
| CN(C)C1CCN(CC#Cc2nn(C3CCCC3)c3nc(NCc4ccccc4)ncc23)C1 (stereo not drawn) | enzyme activity | inhibitor | FRET | 1 µM | inhibition | 1% |
| O=C(NS(=O)(=O)c1ccc(NCC2CCOCC2)c([N+](=O)[O-])c1)c1ccc(N2CCN(Cc3ccc(C(F)(F)F)cc3-c3ccc(Cl)cc3)CC2)cc1Oc1cnc2[nH]ccc2c1 | cell-free assay | – | competition with immobilised ligand | 1 µM | remaining binding | 100% |
| FC(F)(F)Oc1cccc(-c2cnc3ccc(-c4ccncc4)nn23)c1 | enzyme activity | inhibitor | radiometric | 1 µM | activity vs control | 72% |
